Results on 38 variants are retold here after the RNAGym collection of RNA variant scans (doi:10.1126/science.aae0568).

B1: tRNA (parent)
chain: GUUCCGUUGGCGUAAUGGUAACGCGUCUCCCUCCUAAGGAGAAGACUGCGGGUUCGAGUCCCGUACGGAACG

Fewer inactive variants are shown than the library holds.

The variants in the series derive from B1. As to the kind of experiment: yeast fitness relative to wild type (ratio to wild type); higher = fitter; tRNA-Arg(CCU), competitive growth, 37 C, YPD. The procedure, abridged:
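Changes in genotype frequencies gave Darwinian fitness relative to wild type. Frequencies were read by 100-nucleotide paired-end sequencing of gene amplicons before and after pooled Saccharomyces cerevisiae strains, carrying tRNA-Arg(CCU) gene variants at the native locus, were competed in YPD at 37°C for 24 hours in six replicates. A genotype was kept only with ≥ 100 starting reads, and estimates < 0.5 were set to 0.5.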
For GUUCCAUUGGCGUAAUGGUAACGCGUCUCCCUCCUAUGGAGAAGACUGCGGGUUCGAGUCCUGUACGGAACG [G6A A37U C62U], the yeast fitness was at most 0.5.

With GUUCCGUUGGCGUAAUGGUAACGCGUCUCCCUCCUAAGGAGAAGACUGUGGGUUCGAGUCCCGUUCGGUACG [C49U A65U A69U], the yeast fitness was 0.861.

As to GUUCCGUUGGCCUAAUGGUAACGCGUCUCCCUGCUAAGGAGAACACUGCGGGUACGAGUCCCGUACGGAACG [G12C C33G G44C U54A], the yeast fitness is at most 0.5. With GUUCCGUUGGGGUAAUGGUAACGCGUCUCCCUCCUAAGGAGAAGACUGCGGGUUCGAGUCCCGUACGGACCG [C11G A70C] the figure was 0.776. Regarding GUUCUGUUGGCGUAAUGGUAACGCGUCUCCCUCCUAAGGAGAAGACUGCGGAUUCGAGUCCCGUACGGAACG [C5U G52A], the yeast fitness was 0.697. Take GUUCCGUUCGCGUAAUGGUAACGCGUCUCCCUUCUAAGGGGAAGACUGCGGGUGCGAGUCCGGUACGGAACG [G9C C33U A40G U54G C62G]: the yeast fitness was at most 0.5. The figure for GUUCCGUUGGCGUAAUGGUAACGCGUCUCGCUCCUAAGGAGAAGGCUGCGGGUUCGAGUCCCGUACGGAACG [C30G A45G] is 0.698; for GUUCCGUUGGCGUAAUGGUAACGCGUCUCCCUCCUACGGAGAAGAUUGCGGGUUCGAGUCCCGUCCGAAACG [A37C C46U A65C G68A] it is at most 0.5. On to GUUCCGUGGGCGUAUUGGUCACGCGUCUCCCUCCUAAGGAGAAGACUGCGGGUUCGAGUCCCGUACGGCACG [U8G A15U A20C A69C], for which the yeast fitness was at most 0.5. With GUUCCGGUGGCCUAAUGGUAACCCGUCUGCCUCCUAAGGAGAAGACUGCGGGUUCGAGUACCGUACGGAACG [U7G G12C G23C C29G C60A], the yeast fitness was at most 0.5. Take GAUCCGUUGGCGUAAUGGACACGCGACUCCCUCCUAAGGAGAGGACUGCGGGUUCGAGUCCCGUACGGAACG [U2A U19A A20C U26A A43G]: the yeast fitness is at most 0.5.

For GUUCCGUGGGCGUAAUGGUAACGCGUCUCCCUCCUAAGGAGAAGACUGCGAGUUCGAGUCCCGUACGGAACG [U8G G51A], the yeast fitness was at most 0.5.

On to GUUCAGUUGGCGUAAUGGUAACACGUCUCCCUCCUAAGCACAAGACUGCGGGUUCGAGUCCCGUACGGACCG [C5A G23A G39C G41C A70C], for which the yeast fitness was at most 0.5. Consider GUUCCGUUGGCGUAAUGGUAACGCGUCUCCCUCCUAAGGAGAAGACUGCGGGUUCGAAUCCCGUACGGGACG [G58A A69G], for which the yeast fitness is 1.15. In the case of GUUCCGUUGCCGUAAUGGUAACGCGUCUCCCUCCUAAGGAGAAGACUGUGGGUUCGAGUCCCGUACGGAACG [G10C C49U], the yeast fitness was found to be 0.613. The figure for GUUCCGUUGGCGUAAUGGUAACGCGUCUCCCUCCUAAGGAGAAGACUGCGGGUUUGAGUCGCGUGCGAAACG [C55U C61G A65G G68A] is 0.584; for GUUCCGUUGGCGUAAUGGUAACGCGUCUCUCUCCUAAGGAGAAGACAGCGGGUUCGAGUCCCGUACCGAUCG [C30U U47A G67C A70U] it is at most 0.5. The figure for GUUCCGUUGGCGUAAUGGCAACGCGUCUCCCUCCUAAGGAGAAGACUGCGGGUCCGAGUCCCGUACGGAACG [U19C U54C] is 0.879; for GUUCCGUCGGCGUAAUGGUAACGCGUCUCCCUCCUAAGGAGACGACUGGGGGUUCGAGUCACGUACGGAACG [U8C A43C C49G C61A] it is 0.693. As for GUUCCCUUGGCGUGAUGGUAACGCGUCUCCCUCCGAAGGAGAAGACUGCGGGUUCGAGUCCCGUACGGAACG [G6C A14G U35G], the yeast fitness is 0.605. For the variant GUUCCGUUGGCGUAAUGGUAACGCGUCUCCCUCCUAAGGAGAAGAUUACGGGUUUGAGACCCGUACGGAACG [C46U G48A C55U U59A], the yeast fitness is at most 0.5. The figure for GUUCCGUUGGCGUAAUGGUAACGUGUGUCCCUCCUAACGAGAAGACUGCGGGUUCGUGUACGGUACGGAACG [C24U C27G G38C A57U C60A C62G] is at most 0.5; for GAUCCGUUGGCGUAGUGGUAACGCGUCUCCCUCCUAAGGAGAAGACUGCGGGUUCGAGUCCCGUACGGAACG [U2A A15G] it is 0.981. With GUUCCGUUGGCGUAAUGGUAACGUGUCUCCCUCCUAAGGAGAAGACUGCGGGUUCGAGUCCCGUACGGAGCG [C24U A70G] the figure was 0.887; with GUUCCGUUAGCGUAAUGGUAACGCGUCUCCCUCCUAGGGAGAAGACUGCGGGUUCGAGUCCCGUACGGAACG [G9A A37G], 0.795. For GUUCCGUUGGCGUGAUGGUAACGCGUCUCCCUCCUAAGGUGAAGAGUGCCGGUUCGUGUCCCGUACGGAACG [A14G A40U C46G G50C A57U], the yeast fitness was at most 0.5. Turning to GCUCCGUUGGCGUAAUGGUAAUGCGUCUCCCUCCUAACGAGAAGAUUGCGGGUUCGAGUCCCGUACGGAACG [U2C C22U G38C C46U], the yeast fitness is at most 0.5.

As to GUUCCGUUGGCGAAAUGGUAACGCGUCUCCAUCCUAAGGAGAAAACUGCGGGUUCGGGUCCCGUACGGAACG [U13A C31A G44A A57G], the yeast fitness is at most 0.5. With GUUCCGUUCCCGUAAUGGUAACGCGUCUCCCUCCUAAGGAGAAGACUGCGGGUUCGAGUCCCGUACGGAACG [G9C G10C], the yeast fitness is 0.68. For GUUCCGUUGGAGUAAUGGUAACGCGUCUCCCUACUAAGGAGAAGACUGCGGGUUCGAGUCCCGUACGAAACG [C11A C33A G68A], the yeast fitness was 0.557. The figure for GUUCCGUUGGCGUAUUGGUAACGCGUGUCCCUCCUAAGGAGAAGACUGAGGGUUCGAGUCCCGUACGGAACG [A15U C27G C49A] is 0.518. For GUCCCGUUGGCGUAAUGGUAACCCGUCUCACUCCUGACGAGAAGACUGCGGGUUCGAGUCCCGUACGGAACG [U3C G23C C30A A36G G38C], the yeast fitness was at most 0.5. The figure for GUUCUGUUGGCGUAAAGGUAACGCGUCUCCCUCCUAAGGAGAAGACUGCGGGUUCGAGUCCCAUACGGAACG [C5U U16A G63A] is at most 0.5; for GUUCCGUUGCCGUAAUGGUAACGCGUCUCCCUCCUAAGGAGAAGACUGCGGGUUCGCGUCCCGAACGGAACG [G10C A57C U64A] it is at most 0.5.

For the variant GCUCCGUUGGCGUAAUGGUAACGCGUCUCGCUACUAAGGAGAAGACUGCGGGUUCGAGUCCCGUACGGAACG [U2C C30G C33A], the yeast fitness is at most 0.5. As for GUUCCGUUGCCGUAAUGGUAACGCGUCUCCCUCCUAAGGAGAAGACUGCUGGUUCGAGUCCCGUACGGAACG [G10C G50U], the yeast fitness is at most 0.5. With GUUCCGUUGGCGUAAUGGUAACGCGUCUCCAUCCUAAGGAGAAAACUGCGGGUUGGAGUCCCGUACGGAGCG [C31A G44A C55G A70G] the figure was at most 0.5. With GUUCUGUUGGCGUAAUGGUAACGCGUCUCCCUCCUAAGAAGAAGACUGCGGGUUCGAGUCCCGUACGGAACG [C5U G39A] the figure was 0.938.
